Key:
[1] = target: T1, Ephrin type-A receptor 8 (Homo sapiens) (UniProt P29322); experiment: Inhibition of human recombinant EphA8 at 40 nM in presence of ATP by radiometric assay relative to control
T1 sequence (whole entry): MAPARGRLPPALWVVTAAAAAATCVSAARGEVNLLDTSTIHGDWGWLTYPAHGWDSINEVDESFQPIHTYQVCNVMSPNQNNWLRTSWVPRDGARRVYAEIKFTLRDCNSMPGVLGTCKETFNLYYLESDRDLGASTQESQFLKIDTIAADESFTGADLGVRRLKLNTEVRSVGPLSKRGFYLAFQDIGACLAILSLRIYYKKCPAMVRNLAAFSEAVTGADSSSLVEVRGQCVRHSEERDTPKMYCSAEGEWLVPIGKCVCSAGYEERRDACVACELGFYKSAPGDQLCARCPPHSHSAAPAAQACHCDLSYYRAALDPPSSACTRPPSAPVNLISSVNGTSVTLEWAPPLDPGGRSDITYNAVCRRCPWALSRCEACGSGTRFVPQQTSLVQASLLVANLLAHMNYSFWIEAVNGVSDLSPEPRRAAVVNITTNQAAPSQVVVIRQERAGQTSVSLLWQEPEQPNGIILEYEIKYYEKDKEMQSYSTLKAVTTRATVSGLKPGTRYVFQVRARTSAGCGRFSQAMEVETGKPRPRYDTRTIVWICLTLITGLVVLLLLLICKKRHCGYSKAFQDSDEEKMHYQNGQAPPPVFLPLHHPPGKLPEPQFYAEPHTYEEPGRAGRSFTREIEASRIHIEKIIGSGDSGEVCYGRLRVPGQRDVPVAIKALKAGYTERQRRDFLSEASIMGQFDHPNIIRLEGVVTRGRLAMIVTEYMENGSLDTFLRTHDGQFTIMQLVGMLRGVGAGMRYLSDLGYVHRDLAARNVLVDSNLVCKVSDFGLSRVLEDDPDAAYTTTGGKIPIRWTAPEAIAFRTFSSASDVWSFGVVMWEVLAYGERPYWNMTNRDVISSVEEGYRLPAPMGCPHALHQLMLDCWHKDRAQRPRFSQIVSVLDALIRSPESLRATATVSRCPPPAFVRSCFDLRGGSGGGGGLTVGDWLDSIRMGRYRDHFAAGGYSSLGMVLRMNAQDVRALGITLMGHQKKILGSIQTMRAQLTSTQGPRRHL

[2] = target: Angiopoietin-1 receptor (Homo sapiens) (UniProt Q02763); experiment: Inhibition of human recombinant Tie2 at 40 nM related to control ULK1
[3] = target: Fibroblast growth factor receptor 3 (Homo sapiens) (UniProt P22607); experiment: Inhibition of human recombinant FGFR3 at 15 nM in presence of ATP by radiometric assay relative to control
[4] = target: Vascular endothelial growth factor receptor 2 (Homo sapiens) (UniProt P35968); experiment: Inhibition of human recombinant KDR at 15 nM in presence of ATP by radiometric assay relative to control
[5] = target: TGF-beta receptor type-2 (Homo sapiens) (UniProt P37173); experiment: Inhibition of human recombinant TGFbR2 at 15 nM in presence of ATP by radiometric assay relative to control
[6] = target: Aurora kinase B (Homo sapiens) (UniProt Q96GD4); experiment: Inhibition of human recombinant AurB at 500 nM in presence of ATP by radiometric assay relative to control
In short: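 Part of a radiometric in vitro activity panel of 327 recombinant human kinases. Each kinase was tested in duplicate at one inhibitor concentration. Activity remaining was expressed as a percentage of the vehicle control, and percent inhibition was taken as 100 minus that value.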

[7] = target: T2, Protein kinase C epsilon type (Homo sapiens) (UniProt Q02156); experiment: Inhibition of human recombinant PKCe at 500 nM in presence of ATP by radiometric assay relative to control
T2 sequence (whole entry): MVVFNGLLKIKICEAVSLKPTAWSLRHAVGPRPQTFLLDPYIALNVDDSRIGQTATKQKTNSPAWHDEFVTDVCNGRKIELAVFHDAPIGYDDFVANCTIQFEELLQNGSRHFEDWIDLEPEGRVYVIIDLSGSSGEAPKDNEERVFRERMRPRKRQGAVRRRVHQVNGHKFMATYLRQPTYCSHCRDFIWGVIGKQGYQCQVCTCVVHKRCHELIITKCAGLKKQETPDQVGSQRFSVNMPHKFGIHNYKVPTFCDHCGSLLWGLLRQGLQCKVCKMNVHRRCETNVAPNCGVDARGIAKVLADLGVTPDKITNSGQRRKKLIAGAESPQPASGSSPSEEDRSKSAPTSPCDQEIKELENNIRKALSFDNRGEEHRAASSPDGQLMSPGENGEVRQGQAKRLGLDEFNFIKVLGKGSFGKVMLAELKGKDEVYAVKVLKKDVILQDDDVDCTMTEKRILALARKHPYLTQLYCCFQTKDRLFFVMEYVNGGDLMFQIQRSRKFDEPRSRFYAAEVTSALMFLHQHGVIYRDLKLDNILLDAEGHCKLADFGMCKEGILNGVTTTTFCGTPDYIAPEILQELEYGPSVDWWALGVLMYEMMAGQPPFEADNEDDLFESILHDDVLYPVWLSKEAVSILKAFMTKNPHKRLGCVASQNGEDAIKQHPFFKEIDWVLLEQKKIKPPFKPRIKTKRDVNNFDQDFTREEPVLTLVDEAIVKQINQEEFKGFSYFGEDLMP

[8] = target: T3, Protein kinase C zeta type (Homo sapiens) (UniProt Q05513); experiment: Inhibition of human recombinant PKCz at 500 nM in presence of ATP by radiometric assay relative to control
T3 sequence (whole entry): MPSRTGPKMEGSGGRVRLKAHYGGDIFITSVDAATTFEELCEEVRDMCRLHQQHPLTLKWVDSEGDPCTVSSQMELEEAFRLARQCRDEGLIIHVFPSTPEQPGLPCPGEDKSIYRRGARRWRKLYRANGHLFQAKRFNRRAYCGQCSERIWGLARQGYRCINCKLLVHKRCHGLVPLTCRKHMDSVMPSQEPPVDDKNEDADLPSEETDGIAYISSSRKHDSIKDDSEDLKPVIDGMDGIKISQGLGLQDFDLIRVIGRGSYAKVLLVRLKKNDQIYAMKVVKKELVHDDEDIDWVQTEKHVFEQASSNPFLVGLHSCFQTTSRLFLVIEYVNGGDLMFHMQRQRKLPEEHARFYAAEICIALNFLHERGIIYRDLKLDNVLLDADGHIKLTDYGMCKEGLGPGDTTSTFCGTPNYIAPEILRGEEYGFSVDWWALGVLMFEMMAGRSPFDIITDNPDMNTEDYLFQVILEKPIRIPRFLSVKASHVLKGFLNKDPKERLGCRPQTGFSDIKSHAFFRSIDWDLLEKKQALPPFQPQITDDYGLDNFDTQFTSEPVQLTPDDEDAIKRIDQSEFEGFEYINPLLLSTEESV

[9] = target: Fibroblast growth factor receptor 1 (Homo sapiens) (UniProt P11362); experiment: Inhibition of human recombinant FGFR1 at 500 nM related to control ULK1
[10] = target: T3, Protein kinase C zeta type (Homo sapiens); experiment: Inhibition of human recombinant PKCz at 500 nM related to control ULK1

Aurora kinase B (Homo sapiens), sequence (Q96GD4 whole entry): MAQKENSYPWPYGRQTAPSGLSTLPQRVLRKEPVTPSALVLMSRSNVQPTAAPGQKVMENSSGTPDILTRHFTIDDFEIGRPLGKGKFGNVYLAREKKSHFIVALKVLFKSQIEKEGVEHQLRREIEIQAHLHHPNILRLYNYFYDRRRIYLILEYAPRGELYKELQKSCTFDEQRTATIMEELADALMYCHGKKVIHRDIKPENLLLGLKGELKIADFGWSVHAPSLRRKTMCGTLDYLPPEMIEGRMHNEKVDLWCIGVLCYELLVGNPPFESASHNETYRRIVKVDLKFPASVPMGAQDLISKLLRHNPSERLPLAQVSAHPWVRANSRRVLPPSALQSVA
Vascular endothelial growth factor receptor 2 (Homo sapiens), sequence (P35968 whole entry): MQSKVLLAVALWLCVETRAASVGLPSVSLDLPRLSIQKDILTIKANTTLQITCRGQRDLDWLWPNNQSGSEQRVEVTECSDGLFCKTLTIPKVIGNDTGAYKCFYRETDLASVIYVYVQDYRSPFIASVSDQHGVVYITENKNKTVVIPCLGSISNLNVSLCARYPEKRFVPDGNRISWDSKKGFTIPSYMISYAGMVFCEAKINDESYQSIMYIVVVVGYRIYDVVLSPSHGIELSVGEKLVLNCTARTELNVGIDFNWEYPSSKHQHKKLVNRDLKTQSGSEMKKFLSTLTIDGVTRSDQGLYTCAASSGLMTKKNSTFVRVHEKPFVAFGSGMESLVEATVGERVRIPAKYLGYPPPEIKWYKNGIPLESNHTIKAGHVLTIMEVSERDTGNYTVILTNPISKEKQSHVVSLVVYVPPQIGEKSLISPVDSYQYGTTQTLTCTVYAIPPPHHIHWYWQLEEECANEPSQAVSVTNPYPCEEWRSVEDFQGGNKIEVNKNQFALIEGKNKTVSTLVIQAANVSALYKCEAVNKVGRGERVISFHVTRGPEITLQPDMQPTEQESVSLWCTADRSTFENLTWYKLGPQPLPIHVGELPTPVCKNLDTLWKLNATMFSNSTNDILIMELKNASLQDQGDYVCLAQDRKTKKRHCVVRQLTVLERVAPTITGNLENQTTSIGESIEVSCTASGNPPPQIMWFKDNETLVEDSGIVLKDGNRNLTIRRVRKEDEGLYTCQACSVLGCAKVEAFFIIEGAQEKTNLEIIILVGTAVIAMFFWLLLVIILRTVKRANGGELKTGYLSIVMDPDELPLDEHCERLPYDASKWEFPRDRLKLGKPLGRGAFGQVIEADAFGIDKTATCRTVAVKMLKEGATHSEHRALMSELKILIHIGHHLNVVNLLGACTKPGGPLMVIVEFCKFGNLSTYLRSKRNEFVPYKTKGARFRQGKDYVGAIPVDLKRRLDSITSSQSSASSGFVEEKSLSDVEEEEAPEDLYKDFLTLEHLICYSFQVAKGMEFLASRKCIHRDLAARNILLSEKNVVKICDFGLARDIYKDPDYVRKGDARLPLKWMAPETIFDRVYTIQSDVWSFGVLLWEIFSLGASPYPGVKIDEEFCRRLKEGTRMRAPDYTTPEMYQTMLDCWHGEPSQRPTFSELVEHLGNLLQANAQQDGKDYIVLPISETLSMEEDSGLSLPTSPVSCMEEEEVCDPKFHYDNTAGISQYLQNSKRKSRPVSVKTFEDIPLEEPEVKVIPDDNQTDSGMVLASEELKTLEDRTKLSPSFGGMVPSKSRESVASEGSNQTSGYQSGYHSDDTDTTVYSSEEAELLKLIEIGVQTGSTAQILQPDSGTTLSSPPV
Fibroblast growth factor receptor 1 (Homo sapiens), sequence (P11362 22-822 limits assumed): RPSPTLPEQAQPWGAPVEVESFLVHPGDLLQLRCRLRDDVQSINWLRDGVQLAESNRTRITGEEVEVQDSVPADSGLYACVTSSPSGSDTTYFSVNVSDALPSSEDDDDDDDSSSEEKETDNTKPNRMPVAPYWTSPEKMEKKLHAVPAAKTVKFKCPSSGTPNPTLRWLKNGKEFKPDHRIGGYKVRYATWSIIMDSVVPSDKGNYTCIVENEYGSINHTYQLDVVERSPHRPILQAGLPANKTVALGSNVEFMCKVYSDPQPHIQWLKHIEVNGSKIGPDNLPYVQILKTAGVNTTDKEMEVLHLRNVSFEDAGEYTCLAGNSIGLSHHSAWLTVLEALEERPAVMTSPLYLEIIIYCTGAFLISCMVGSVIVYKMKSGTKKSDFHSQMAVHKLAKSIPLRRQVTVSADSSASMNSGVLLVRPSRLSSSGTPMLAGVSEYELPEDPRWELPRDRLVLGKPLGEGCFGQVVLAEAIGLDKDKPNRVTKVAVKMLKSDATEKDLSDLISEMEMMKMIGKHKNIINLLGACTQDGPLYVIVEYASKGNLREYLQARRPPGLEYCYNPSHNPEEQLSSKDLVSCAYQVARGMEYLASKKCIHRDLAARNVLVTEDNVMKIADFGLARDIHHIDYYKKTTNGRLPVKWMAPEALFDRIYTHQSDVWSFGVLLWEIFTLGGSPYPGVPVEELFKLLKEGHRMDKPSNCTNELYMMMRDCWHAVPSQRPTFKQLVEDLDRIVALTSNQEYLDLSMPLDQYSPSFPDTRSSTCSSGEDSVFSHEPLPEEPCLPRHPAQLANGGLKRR
TGF-beta receptor type-2 (Homo sapiens), sequence (P37173 whole entry): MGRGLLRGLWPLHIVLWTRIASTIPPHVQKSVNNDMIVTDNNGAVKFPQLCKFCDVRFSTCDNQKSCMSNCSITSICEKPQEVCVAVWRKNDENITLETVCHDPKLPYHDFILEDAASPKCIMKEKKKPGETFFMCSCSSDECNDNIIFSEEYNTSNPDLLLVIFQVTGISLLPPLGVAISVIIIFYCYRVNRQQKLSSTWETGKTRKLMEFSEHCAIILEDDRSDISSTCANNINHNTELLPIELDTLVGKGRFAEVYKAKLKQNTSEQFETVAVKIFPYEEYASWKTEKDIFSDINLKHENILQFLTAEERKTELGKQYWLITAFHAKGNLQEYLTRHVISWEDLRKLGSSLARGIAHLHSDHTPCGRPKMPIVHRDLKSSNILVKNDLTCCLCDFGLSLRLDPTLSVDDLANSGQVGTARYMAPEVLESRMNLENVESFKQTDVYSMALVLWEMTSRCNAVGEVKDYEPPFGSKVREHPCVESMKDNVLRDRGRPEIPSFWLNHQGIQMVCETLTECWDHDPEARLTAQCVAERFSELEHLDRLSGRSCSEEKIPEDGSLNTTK
Fibroblast growth factor receptor 3 (Homo sapiens), sequence (P22607 23-806 limits assumed): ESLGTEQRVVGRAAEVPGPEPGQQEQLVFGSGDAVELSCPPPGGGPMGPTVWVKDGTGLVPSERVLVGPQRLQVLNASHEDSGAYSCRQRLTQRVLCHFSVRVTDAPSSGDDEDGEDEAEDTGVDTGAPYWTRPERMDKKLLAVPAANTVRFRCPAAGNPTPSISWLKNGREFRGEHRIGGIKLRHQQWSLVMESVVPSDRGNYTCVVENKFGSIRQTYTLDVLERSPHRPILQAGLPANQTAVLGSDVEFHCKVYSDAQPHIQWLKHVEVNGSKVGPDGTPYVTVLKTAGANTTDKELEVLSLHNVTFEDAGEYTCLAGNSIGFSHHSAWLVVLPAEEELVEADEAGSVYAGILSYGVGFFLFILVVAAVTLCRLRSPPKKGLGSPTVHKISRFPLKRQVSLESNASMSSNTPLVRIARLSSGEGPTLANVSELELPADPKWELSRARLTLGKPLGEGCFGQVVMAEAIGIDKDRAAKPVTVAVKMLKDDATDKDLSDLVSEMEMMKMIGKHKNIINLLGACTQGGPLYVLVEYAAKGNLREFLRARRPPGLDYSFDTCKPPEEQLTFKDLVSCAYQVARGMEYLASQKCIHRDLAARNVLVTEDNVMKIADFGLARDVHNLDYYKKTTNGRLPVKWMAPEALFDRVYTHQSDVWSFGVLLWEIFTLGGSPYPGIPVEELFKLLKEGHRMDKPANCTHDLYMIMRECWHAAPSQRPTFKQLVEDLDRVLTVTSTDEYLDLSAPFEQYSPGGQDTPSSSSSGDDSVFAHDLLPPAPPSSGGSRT
Angiopoietin-1 receptor (Homo sapiens), sequence (Q02763 whole entry): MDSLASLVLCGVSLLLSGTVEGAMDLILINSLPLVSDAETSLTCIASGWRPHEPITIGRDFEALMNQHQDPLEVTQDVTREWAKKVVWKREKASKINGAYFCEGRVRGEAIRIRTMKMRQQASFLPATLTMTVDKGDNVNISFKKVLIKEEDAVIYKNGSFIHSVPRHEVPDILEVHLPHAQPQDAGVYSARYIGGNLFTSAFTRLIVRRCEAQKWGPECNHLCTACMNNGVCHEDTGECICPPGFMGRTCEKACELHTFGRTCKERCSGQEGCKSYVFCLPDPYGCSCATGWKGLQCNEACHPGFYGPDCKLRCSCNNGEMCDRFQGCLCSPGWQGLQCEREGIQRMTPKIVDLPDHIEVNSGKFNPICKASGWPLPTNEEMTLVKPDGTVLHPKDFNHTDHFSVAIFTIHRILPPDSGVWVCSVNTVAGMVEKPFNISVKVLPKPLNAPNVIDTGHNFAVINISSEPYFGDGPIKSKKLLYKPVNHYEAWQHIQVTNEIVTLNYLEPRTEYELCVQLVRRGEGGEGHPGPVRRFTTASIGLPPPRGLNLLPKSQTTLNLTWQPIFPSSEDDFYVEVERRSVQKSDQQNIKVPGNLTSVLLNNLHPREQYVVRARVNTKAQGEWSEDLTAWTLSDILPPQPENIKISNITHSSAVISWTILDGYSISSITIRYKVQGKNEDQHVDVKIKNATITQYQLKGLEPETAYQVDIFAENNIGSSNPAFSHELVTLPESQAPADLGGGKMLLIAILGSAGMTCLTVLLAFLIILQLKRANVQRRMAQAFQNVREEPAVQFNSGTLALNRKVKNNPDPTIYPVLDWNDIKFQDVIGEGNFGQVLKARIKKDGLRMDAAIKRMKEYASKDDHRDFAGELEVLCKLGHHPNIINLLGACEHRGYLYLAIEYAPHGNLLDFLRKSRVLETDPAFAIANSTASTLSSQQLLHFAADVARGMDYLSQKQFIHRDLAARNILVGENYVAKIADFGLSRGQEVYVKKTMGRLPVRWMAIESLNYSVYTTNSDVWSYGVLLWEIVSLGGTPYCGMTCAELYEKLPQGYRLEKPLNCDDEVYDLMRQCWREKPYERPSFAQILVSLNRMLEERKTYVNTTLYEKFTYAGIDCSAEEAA

With `O=C(N[C@@H](C1CC1)C(F)(F)F)c1cc(-c2cnn3cc(-c4ccc(F)cc4)cnc23)cs1` as the compound, how does the inhibition [1] read?
Its inhibition is 0%.

What about the fold change (FC) [2] of the same compound?
The fold change (FC) was 0.

For `CC(C)[C@H](NC(=O)c1cc(-c2cnn3cc(-c4ccc(OCCN5CCCCC5)cc4)cnc23)cs1)C(F)(F)F`, which inhibition [3] is on record?
The inhibition was 0%.

What about the inhibition [4] of the same compound?
The inhibition was 20%.

And the inhibition [5]?
Its inhibition is 42%.

How did the inhibition [6] turn out when `CNC(=O)c1ccccc1Oc1nc(Nc2cc(OC)c(OC)c(OC)c2)ncc1Br` was run?
Its inhibition is 92%.

And the inhibition [7]?
The inhibition was 0%.

And the inhibition [8]?
The inhibition was 0%.

What about the fold change (FC) [9] of the same compound?
The fold change (FC) was 0.47.

What about the fold change (FC) [10] of the same compound?
Its fold change (FC) is 0.
